Results published in PubChem BioAssay AID493091 (Sanford-Burnham Center for Chemical Genomics, 2011).
Screen size: about 340,000 compounds; about 3,000 (0.88%) were called active. The sample as a whole holds a higher share of actives than the screen did. Unmarked numbers belong to inactive results.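 The calls were made as follows: active = inhibition above about 50% at 20 µM (limit read from the data); inactive = the rest.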

These molecules were tested against Carboxy-terminal domain RNA polymerase II polypeptide A small phosphatase 1 (Homo sapiens) (UniProt Q9GZU7) (assay: inhibition of human SCP1 dephosphorylation activity – biochemical, colorimetric, uHTS, primary screen (AID 493091;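 also: plate controls were DMSO wells with enzyme for no effect and wells lacking enzyme for full effect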)). Details: Recombinant Scp1, phosphopeptide, malachite green phosphate absorbance; at 20 µM; active compounds read high.
Chain of Carboxy-terminal domain RNA polymerase II polypeptide A small phosphatase 1 (Homo sapiens) (Q9GZU7 76-261 limits assumed): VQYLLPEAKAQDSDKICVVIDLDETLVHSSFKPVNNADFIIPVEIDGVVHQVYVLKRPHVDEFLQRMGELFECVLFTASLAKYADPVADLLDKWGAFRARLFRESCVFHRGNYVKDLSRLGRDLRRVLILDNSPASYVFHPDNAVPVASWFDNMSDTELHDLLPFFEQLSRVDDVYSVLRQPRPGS
In short: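 assay system = SCP-1 phosphatase catalytic domain, residues 76-261 | buffer or medium = 50 mM Tris acetate pH 5.5, 0.005% Tween-20, 10 mM MgCl2 | incubation = enzyme reaction 45 min at room temperature, colour 5 min, stabilisation 30 min | signal = Phosphate-binding colour reagent, absorbance read at 630 nm | measure = % inhibition at 20 µM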

| SMILES | inhibition |
| --- | --- |
| O=C(CCn1ccc([N+](=O)[O-])n1)Nc1nccs1 | -5.19% |
| CCOC(=O)C1CCCN(C(=O)/C=C/c2ccc(OC)cc2)C1 (stereo not given) | 0.29% |
| CCNc1ccc(C(=O)OCC(=O)N2c3ccccc3NC(=O)C2(C)C)cc1[N+](=O)[O-] | -9.83% |
| Cc1c(C)c2ccc(OCC(=O)N3CCC(C(=O)O)CC3)c(C)c2oc1=O | 1.4% |
| O=C(c1ccc2c(c1)OCO2)N1CCNc2ccccc2C1 | 54.2% (active) |
| O=C(Nc1cccc(Br)c1)C1CC(=O)N(C2CCCC2)C1 (stereo not given) | -7.74% |
| CC(=O)c1ccc(N2CCN(C(=O)c3ccc(Cl)c(S(=O)(=O)NC4CC4)c3)CC2)c(F)c1 | -5.7% |
| COc1ccccc1/C=C/C=N/NC(=O)CN1CCN(Cc2ccccc2)CC1 | -7.3% |
| CC(=O)c1cccc(NC(=O)C2COc3ccccc3O2)c1 (stereo not given) | -3.69% |
| O=C(COc1ccc(/C=N/NC(=O)c2ccc(O)cc2)cc1)Nc1ccc([N+](=O)[O-])cc1 | -4.15% |
| Cc1ccc(SCC(=O)NC(=O)NCc2ccco2)c(C)c1 | 70% (active) |
| CC1(C)CC(=O)C2=C(C1)NCN(CCCN1CCOCC1)C2 | -1.79% |
| COc1ccccc1N1CCN(CC(=O)NC(=O)NCc2ccco2)CC1 | -8.28% |
| O=C(Cn1nnc(-c2ccc3c(c2)OCO3)n1)NCc1ccco1 | 60.1% (active) |
| COc1c(C(C)C)oc2cc3oc(=O)ccc3cc12 | -9.44% |
| C[C@H](CO)N1C[C@H](C)[C@@H](CN(C)S(=O)(=O)c2ccc(F)cc2)Oc2ccc(NC(=O)CCC(F)(F)F)cc2C1=O | -5.81% |
| Clc1ccc(Cn2ncc3c(NCc4cccnc4)ncnc32)cc1 | 2.57% |
| CCOC(=O)c1sc(NC(=O)CSc2nc(C)cc(C(F)(F)F)n2)c(C#N)c1C | -3.8% |
| COc1cccc(NC(=O)CN(C)C(=O)/C=C/c2cn(-c3ccccc3)nc2-c2cccs2)c1 | -11.8% |
| O=C(CNC(=O)c1ccc(Br)o1)Nc1ccccc1 | -5.1% |
| c1ccc(C(c2ccccc2)N2CCN(Cc3nnnn3C3CCCCC3)CC2)cc1 | 5.01% |
| Cc1ccccc1NC(=O)CN1C(=O)N/C(=C\c2cccn2-c2cccc(C(=O)O)c2)C1=O | 65.5% (active) |
| CN(c1ccccc1)S(=O)(=O)c1cccc(C(=O)NNC(=O)c2ccncc2)c1 | -6.19% |

| SMILES | inhibition |
| --- | --- |
| O=C(N/N=C/c1ccccc1O)/C(=C/c1ccccc1)CCO | -13.2% |
| COc1ccc(S(=O)(=O)c2c[nH]c(=S)[nH]c2=O)cc1Cl | 52.5% (active) |
| Cc1c(CCC(=O)O)c(=O)oc2c(C)c(OCc3ccccc3Cl)ccc12 | 97.5% (active) |
| O=C(COC(=O)CSc1ccccc1)Nc1ccc(F)cc1F | -2.71% |
| COc1ccc(C2=Nc3cc(C)ccc3OC2)cc1 | -3.61% |
| C[C@@H]1CN([C@@H](C)CO)C(=O)c2cccc(NS(=O)(=O)c3ccc(F)cc3)c2O[C@H]1CN(C)C(=O)NC1CCCCC1 | -0.48% |
| O=C(Cn1cc(/C=N/NC(=O)c2cccc(C(F)(F)F)c2)c2ccccc21)Nc1ccc(F)cc1 | 90.8% (active) |
| Cc1nn(CCOc2ccc(Br)cc2)c(C)c1[N+](=O)[O-] | -14.1% |
| Cc1ncn2cc(-c3ccc(Cl)cc3Cl)[nH]c(=O)c12 | -6.56% |
| C#CCOc1ccc(/C=C2/C(=O)NN(c3ccccc3)C2=O)cc1OC | -4.73% |
| Cc1cc(O)c(C2(O)C(=O)Nc3ccccc32)cc1C (stereo not given) | 2.83% |
| COc1cccc(Cn2cc(/C=N/NC(=O)c3cc(O)cc(O)c3)c3ccccc32)c1 | -15.4% |
| COc1ccc(C(=O)COC(=O)CNC(=O)c2cccs2)cc1Br | -0.77% |
| O=C1C(=O)N(c2ccccc2)c2ccccc21 | -4.37% |
| O=C(CCc1n[nH]c(=O)[nH]c1=O)N/N=C/c1ccc(Br)o1 | 2.94% |
| CC(=O)CSc1nc(CCc2ccccc2)c(C#N)c(=O)[nH]1 | -7.04% |
| O=C(c1cc2c(s1)CCC2)N1CCN(c2ccccc2)CC1 | 51.2% (active) |
| COCCNC(=O)Nc1ccc2nc(-c3ccco3)c(-c3ccco3)nc2c1 | 79.6% (active) |
| O=C(Cc1ccccc1Cl)N1CCN(c2ccccn2)CC1 | -2.92% |
| CCOC(=O)C1=C(NC(=S)NC(=O)c2ccccc2)c2ccccc2CC1(C)C | -6.2% |
| Cc1ccc(S(=O)(=O)c2c[nH]c3ccc(Cl)cc3c2=O)cc1 | 30.5% |
| Cn1c(N)c(C(=O)COC(=O)c2cnc(Cl)c(Cl)c2)c(=O)n(C)c1=O | -5.15% |
